ChEMBL document CHEMBL1146238, “Prenylated xanthones from the root bark of Cudrania tricuspidata” (J Nat Prod, 2007)

These compounds were tested against T1, Amine oxidase [flavin-containing] A (Mus musculus, UniProt Q64133) (assay: Inhibition at monoamine oxidase in mouse brain).
T1 sequence (Q64133 whole entry): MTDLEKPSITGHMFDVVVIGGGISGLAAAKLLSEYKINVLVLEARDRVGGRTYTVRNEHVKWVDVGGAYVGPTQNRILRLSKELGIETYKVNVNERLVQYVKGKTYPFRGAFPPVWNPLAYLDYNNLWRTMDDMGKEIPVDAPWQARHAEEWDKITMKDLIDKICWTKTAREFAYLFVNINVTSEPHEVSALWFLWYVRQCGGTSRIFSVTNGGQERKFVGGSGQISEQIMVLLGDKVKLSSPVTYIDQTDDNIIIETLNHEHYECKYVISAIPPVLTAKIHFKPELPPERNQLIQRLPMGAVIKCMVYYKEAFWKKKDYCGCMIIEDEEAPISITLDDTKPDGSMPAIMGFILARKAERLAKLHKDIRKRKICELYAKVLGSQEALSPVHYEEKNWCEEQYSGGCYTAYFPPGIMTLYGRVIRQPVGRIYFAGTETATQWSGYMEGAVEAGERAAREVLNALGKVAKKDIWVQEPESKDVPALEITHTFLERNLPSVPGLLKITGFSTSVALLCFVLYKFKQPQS
Type: tissue-based
Summary of the method: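 Enzyme source: mouse brain mitochondrial fraction. Substrate kynuramine, with MAO converting it to 4-hydroxyquinoline. That product is read fluorometrically at excitation 315 nm and emission 380 nm. Compounds go in as DMSO solutions, with DMSO kept below 3%. Iproniazid serves as the positive control. Result reported as IC50.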

Compound	IC50
COc1c(CC=C(C)C)c(O)c2c(=O)c3cc(O)c(O)cc3oc2c1CC=C(C)C [CUDRATRICUSXANTHONE K]	> 150 µM
C=CC(C)(C)c1c(O)cc2oc3c4c(c(O)cc3c(=O)c2c1O)OC(C)(C)C=C4 [ISOCUDRAXANTHONE K]	> 150 µM
C=CC(C)(C)c1c(O)cc(O)c2c(=O)c3cc(O)c(O)cc3oc12 [CUDRATRICUSXANTHONE L]	> 150 µM
C=CC(C)(C)c1c(O)cc(O)c2c(=O)c3c(CC=C(C)C)c(OC)c(O)cc3oc12 [CUDRAXANTHONE C]	> 150 µM
CC(C)=CCc1c(O)cc2c(c1O)C(=O)C[C@@H](c1cc3c(cc1O)OC(C)(C)C=C3)O2 [CUDRAFLAVANONE A]	89.7 µM
C=CC(C)(C)c1c(O)cc(O)c2c(=O)c3c(CCC(C)(C)O)c(O)c(O)cc3oc12 [CUDRATRICUSXANTHONE M]	> 150 µM
C=CC(C)(C)c1c(O)cc(O)c2c(=O)c3c(CC=C(C)C)c(O)c(O)cc3oc12 [CUDRATRICUSXANTHONE A]	88.3 µM
CC(C)=CCc1c(O)c(O)cc2oc3c4c(cc(O)c3c(=O)c12)OC(C)C4(C)C (stereo unspecified) [CUDRATRICUSXANTHONE J]	> 150 µM
C=CC(C)(C)c1c(O)cc2oc3c(CC=C(C)C)c(O)c(O)cc3c(=O)c2c1O [CUDRAXANTHONE L]	> 150 µM
CC(C)=CC1Oc2cc(O)ccc2-c2oc3cc4c(c(O)c3c(=O)c21)C=CC(C)(C)O4 (stereo unspecified) [CUDRAFLAVONE A]	> 150 µM
CC(C)=CCc1c(-c2ccc(O)cc2O)oc2cc3c(c(O)c2c1=O)C=CC(C)(C)O3 [CUDRAFLAVONE B]	80 µM
